Laboratory results from ChEMBL document CHEMBL1177643, “Synthesis, DNA-binding ability and anticancer activity of benzothiazole/benzoxazole-pyrrolo[2,1-c][1,4]benzodiazepine conjugates” (Bioorg Med Chem, 2010).

Key:
Calf thymus DNA = assay: Binding affinity to calf thymus duplex-form DNA assessed as melting temperature at 1:5 compound/DNA ratio after 18 hrs; assay type: nucleic-acid assay; settings: Bos taurus
NCI-H23 = assay: Growth inhibition of human NCI-H23 cells after 48 hrs by sulforhodamine B assay; assay type: functional; settings: NCI-H23, 48 h
Summary of the method: (§1)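 Panel of 60 human cancer cell lines; for each compound, dose–response curves per cell line measured at a minimum of five concentrations at 10-fold dilutions. Cells exposed continuously to drug for 48 h, and growth was read out by sulforhodamine B staining.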

SK-OV-3 = assay: Growth inhibition of human SKOV3 cells after 48 hrs by sulforhodamine B assay; assay type: functional; settings: SK-OV-3, 48 h; summary of the method: as §1
EKVX = assay: Growth inhibition of human EKVX cells after 48 hrs by sulforhodamine B assay; assay type: functional
Summary of the method: (§2)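 Dose–response in each cell line over at least five concentrations at 10-fold dilutions, with 48 h continuous exposure and sulforhodamine B read-out.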

HCT-116 = assay: Growth inhibition of human HCT116 cells after 48 hrs by sulforhodamine B assay; assay type: functional; settings: HCT-116, 48 h; summary of the method: as §1
HOP-92 = assay: Growth inhibition of human HOP92 cells after 48 hrs by sulforhodamine B assay; assay type: functional; settings: HOP-92, 48 h; summary of the method: as §1
K562 = assay: Growth inhibition of human K562 cells after 48 hrs by sulforhodamine B assay; assay type: functional; settings: K562, 48 h; summary of the method: as §1
UO-31 = assay: Growth inhibition of human UO31 cells after 48 hrs by sulforhodamine B assay; assay type: functional; settings: UO-31, 48 h; summary of the method: as §1
HOP-62 = assay: Growth inhibition of human HOP62 cells after 48 hrs by sulforhodamine B assay; assay type: functional; settings: HOP-62, 48 h; summary of the method: as §1
HT-29 = assay: Growth inhibition of human HT-29 cells after 48 hrs by sulforhodamine B assay; assay type: functional; settings: HT-29, 48 h; summary of the method: as §1
A549 = assay: Growth inhibition of human A549 cells after 48 hrs by sulforhodamine B assay; assay type: functional; settings: A549, 48 h; summary of the method: as §2
SK-MEL-28 = assay: Growth inhibition of human SK-MEL-28 cells after 48 hrs by sulforhodamine B assay; assay type: functional; settings: SK-MEL-28, 48 h; summary of the method: as §1
[1] = Growth inhibition of human […] cells after 48 hrs by sulforhodamine B assay; assay type: functional; summary of the method: as §1
NCI-H226 = assay: Growth inhibition of human NCI-H226 cells after 48 hrs by sulforhodamine B assay; assay type: functional; settings: NCI-H226, 48 h; summary of the method: as §1
KM12 = assay: Growth inhibition of human KM12 cells after 48 hrs by sulforhodamine B assay; assay type: functional; settings: KM12, 48 h; summary of the method: as §1
RXF 393 = assay: Growth inhibition of human RXF393 cells after 48 hrs by sulforhodamine B assay; assay type: functional; settings: RXF 393, 48 h; summary of the method: as §1
BT-549 = assay: Growth inhibition of human BT549 cells after 48 hrs by sulforhodamine B assay; assay type: functional; settings: BT-549, 48 h; summary of the method: as §2
SK-MEL-2 = assay: Growth inhibition of human SK-MEL-2 cells after 48 hrs by sulforhodamine B assay; assay type: functional; settings: SK-MEL-2, 48 h; summary of the method: as §1
SNB-19 = assay: Growth inhibition of human SNB19 cells after 48 hrs by sulforhodamine B assay; assay type: functional; settings: SNB-19, 48 h; summary of the method: as §1
A498 = assay: Growth inhibition of human A498 cells after 48 hrs by sulforhodamine B assay; assay type: functional; settings: A498, 48 h; summary of the method: as §2
CCRF-CEM = assay: Growth inhibition of human CCRF-CEM cells after 48 hrs by sulforhodamine B assay; assay type: functional; summary of the method: as §2
COLO 205 = assay: Growth inhibition of human COLO205 cells after 48 hrs by sulforhodamine B assay; assay type: functional; settings: COLO 205, 48 h; summary of the method: as §2
HCC 2998 = assay: Growth inhibition of human HCC2998 cells after 48 hrs by sulforhodamine B assay; assay type: functional; settings: HCC 2998, 48 h; summary of the method: as §1
SN12C = assay: Growth inhibition of human SN12C cells after 48 hrs by sulforhodamine B assay; assay type: functional; summary of the method: as §1
M14 = assay: Growth inhibition of human M14 cells after 48 hrs by sulforhodamine B assay; assay type: functional; settings: M14, 48 h; summary of the method: as §1
NCI-H460 = assay: Growth inhibition of human NCI-H460 cells after 48 hrs by sulforhodamine B assay; assay type: functional; settings: NCI-H460, 48 h; summary of the method: as §1
UACC-62 = assay: Growth inhibition of human UACC62 cells after 48 hrs by sulforhodamine B assay; assay type: functional; settings: UACC-62, 48 h; summary of the method: as §1
MDA-MB-435 = assay: Growth inhibition of human MDA-MB-435 cells after 48 hrs by sulforhodamine B assay; assay type: functional; settings: MDA-MB-435, 48 h; summary of the method: as §1
MOLT-4 = assay: Growth inhibition of human MOLT4 cells after 48 hrs by sulforhodamine B assay; assay type: functional; settings: MOLT-4, 48 h; summary of the method: as §1
SF-539 = assay: Growth inhibition of human SF539 cells after 48 hrs by sulforhodamine B assay; assay type: functional; settings: SF-539, 48 h; summary of the method: as §1
Malme-3M = assay: Growth inhibition of human MALME-3M cells after 48 hrs by sulforhodamine B assay; assay type: functional; summary of the method: as §1
OVCAR-3 = assay: Growth inhibition of human OVCAR-3 cells after 48 hrs by sulforhodamine B assay; assay type: functional; settings: OVCAR-3, 48 h; summary of the method: as §1
OVCAR-8 = assay: Growth inhibition of human OVCAR8 cells after 48 hrs by sulforhodamine B assay; assay type: functional; settings: OVCAR-8, 48 h; summary of the method: as §1
UACC-257 = assay: Growth inhibition of human UACC257 cells after 48 hrs by sulforhodamine B assay; assay type: functional; settings: UACC-257, 48 h; summary of the method: as §1
LOX IMVI = assay: Growth inhibition of human LOXIMVI cells after 48 hrs by sulforhodamine B assay; assay type: functional; summary of the method: as §1
SNB-75 = assay: Growth inhibition of human SNB75 cells after 48 hrs by sulforhodamine B assay; assay type: functional; settings: SNB-75, 48 h; summary of the method: as §1
MCF7 = assay: Growth inhibition of human MCF7 cells after 48 hrs by sulforhodamine B assay; assay type: functional; settings: MCF7, 48 h; summary of the method: as §1
MDA-MB-231 = assay: Growth inhibition of human MDA-MB-231 cells after 48 hrs by sulforhodamine B assay; assay type: functional; settings: MDA-MB-231, 48 h; summary of the method: as §1
DU-145 = assay: Growth inhibition of human DU145 cells after 48 hrs by sulforhodamine B assay; assay type: functional; settings: DU-145, 48 h; summary of the method: as §2
786-0 = assay: Growth inhibition of human 786-0 cells after 48 hrs by sulforhodamine B assay; assay type: functional; settings: 786-0, 48 h; summary of the method: as §2
ACHN = assay: Growth inhibition of human ACHN cells after 48 hrs by sulforhodamine B assay; assay type: functional; summary of the method: as §2
NCI-H522 = assay: Growth inhibition of human NCI-H522 cells after 48 hrs by sulforhodamine B assay; assay type: functional; settings: NCI-H522, 48 h; summary of the method: as §1
OVCAR-5 = assay: Growth inhibition of human OVCAR5 cells after 48 hrs by sulforhodamine B assay; assay type: functional; settings: OVCAR-5, 48 h; summary of the method: as §1
NCI/ADR-RES = assay: Growth inhibition of human NCI/ADR-RES cells after 48 hrs by sulforhodamine B assay; assay type: functional; summary of the method: as §1
OVCAR-4 = assay: Growth inhibition of human OVCAR4 cells after 48 hrs by sulforhodamine B assay; assay type: functional; settings: OVCAR-4, 48 h; summary of the method: as §1
T47D = assay: Growth inhibition of human T47D cells after 48 hrs by sulforhodamine B assay; assay type: functional; summary of the method: as §1
SF-268 = assay: Growth inhibition of human SF268 cells after 48 hrs by sulforhodamine B assay; assay type: functional; settings: SF-268, 48 h; summary of the method: as §1
SR = assay: Growth inhibition of human SR cells after 48 hrs by sulforhodamine B assay; assay type: functional; summary of the method: as §1
CAKI-1 = assay: Growth inhibition of human Caki1 cells after 48 hrs by sulforhodamine B assay; assay type: functional; settings: CAKI-1, 48 h; summary of the method: as §2
HL-60 = assay: Growth inhibition of human HL-60(TB) cells after 48 hrs by sulforhodamine B assay; assay type: functional; settings: HL-60, 48 h; summary of the method: as §1
Hs-578T = assay: Growth inhibition of human Hs 578T cells after 48 hrs by sulforhodamine B assay; assay type: functional; summary of the method: as §1
U-251 = assay: Growth inhibition of human U251 cells after 48 hrs by sulforhodamine B assay; assay type: functional; settings: U-251, 48 h; summary of the method: as §1
SF-295 = assay: Growth inhibition of human SF295 cells after 48 hrs by sulforhodamine B assay; assay type: functional; settings: SF-295, 48 h; summary of the method: as §1
TK-10 = assay: Growth inhibition of human TK10 cells after 48 hrs by sulforhodamine B assay; assay type: functional; settings: TK-10, 48 h; summary of the method: as §1
SK-MEL-5 = assay: Growth inhibition of human SK-MEL-5 cells after 48 hrs by sulforhodamine B assay; assay type: functional; settings: SK-MEL-5, 48 h; summary of the method: as §1
PC-3 = assay: Growth inhibition of human PC3 cells after 48 hrs by sulforhodamine B assay; assay type: functional; settings: PC-3, 48 h; summary of the method: as §1
NCI-H322M = assay: Growth inhibition of human NCI-H322M cells after 48 hrs by sulforhodamine B assay; assay type: functional; summary of the method: as §1
HCT-15 = assay: Growth inhibition of human HCT15 cells after 48 hrs by sulforhodamine B assay; assay type: functional; settings: HCT-15, 48 h; summary of the method: as §1
SW-620 = assay: Growth inhibition of human SW620 cells after 48 hrs by sulforhodamine B assay; assay type: functional; settings: SW-620, 48 h; summary of the method: as §1
IGROV-1 = assay: Growth inhibition of human IGROV1 cells after 48 hrs by sulforhodamine B assay; assay type: functional; settings: IGROV-1, 48 h; summary of the method: as §1

## COc1cc(-c2nc3ccccc3o2)ccc1OCCCCCOc1cc2c(cc1OC)C(=O)N1CCC[C@H]1C=N2
Calf thymus DNA
  ΔTm: 4.2 °C

## COc1cc2c(cc1OCCCCOc1ccc(-c3nc4ccccc4s3)cc1)N=C[C@@H]1CCCN1C2=O
NCI-H23
  GI50: 741 nM
SK-OV-3
  GI50: 1230 nM
EKVX
  GI50: 1260 nM
Calf thymus DNA
  ΔTm: 0.5 °C
HCT-116
  GI50: 295 nM
HOP-92
  GI50: 178 nM
K562
  GI50: 355 nM
UO-31
  GI50: 661 nM
HOP-62
  GI50: 407 nM
HT-29
  GI50: 380 nM
A549
  GI50: 2630 nM
SK-MEL-28
  GI50: 2140 nM
[1]
  GI50: 214 nM
NCI-H226
  GI50: 1450 nM
KM12
  GI50: 550 nM
RXF 393
  GI50: 191 nM
BT-549
  GI50: 182 nM
SK-MEL-2
  GI50: 389 nM
SNB-19
  GI50: 1510 nM
A498
  GI50: 2040 nM
CCRF-CEM
  GI50: 282 nM
COLO 205
  GI50: 339 nM
HCC 2998
  GI50: 363 nM
SN12C
  GI50: 631 nM
M14
  GI50: 537 nM
NCI-H460
  GI50: 407 nM
UACC-62
  GI50: 794 nM
MDA-MB-435
  GI50: 447 nM
MOLT-4
  GI50: 234 nM
SF-539
  GI50: 347 nM
Malme-3M
  GI50: 1260 nM
OVCAR-3
  GI50: 380 nM
OVCAR-8
  GI50: 759 nM
UACC-257
  GI50: 2190 nM
LOX IMVI
  GI50: 407 nM
SNB-75
  GI50: 1070 nM
MCF7
  GI50: 324 nM
MDA-MB-231
  GI50: 269 nM
DU-145
  GI50: 269 nM
786-0
  GI50: 214 nM
ACHN
  GI50: 363 nM
NCI-H522
  GI50: 324 nM
OVCAR-5
  GI50: 331 nM
NCI/ADR-RES
  GI50: 1150 nM
OVCAR-4
  GI50: 1150 nM
T47D
  GI50: 219 nM
SF-268
  GI50: 661 nM
SR
  GI50: 21.9 nM
CAKI-1
  GI50: 355 nM
HL-60
  GI50: 380 nM
Hs-578T
  GI50: 501 nM
U-251
  GI50: 229 nM
SF-295
  GI50: 676 nM
TK-10
  GI50: 479 nM
SK-MEL-5
  GI50: 347 nM
PC-3
  GI50: 295 nM
NCI-H322M
  GI50: 2190 nM
HCT-15
  GI50: 646 nM
SW-620
  GI50: 427 nM
IGROV-1
  GI50: 2400 nM
